According to ChEMBL document CHEMBL1275503, “Characterization of an ABCG-like transporter from the protozoan parasite Leishmania with a role in drug resistance and transbilayer lipid movement” (Antimicrob Agents Chemother, 2008):

tested on: Leishmania infantum; assay: Antileishmanial activity against GFP-tagged at COOH terminus Leishmania infantum promastigotes overexpressing LiABCG6 assessed as cell viability after 72 hrs by MTT assay; format: functional, organism-based
In short: (§1)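 L. infantum promastigotes (strain MHOM/ES/1993/BCN-99) grown at 28°C in modified RPMI 1640 with 20% heat-inactivated fetal bovine serum. Drug sensitivity was measured by MTT-based assay. IC50 was taken as the drug concentration giving half-maximal inhibition of cellular growth rate.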

Q: How did the IC50 turn out when `CCCCCCCCCCCCCCCCCCOCC(COP(=O)([O-])OCC[N+](C)(C)C)OC` (configuration not stated) [EDELFOSINE] was run?
A: 12.9 µM

Q: With `CCCCCCCCCCCCCCCCOP(=O)([O-])OCC[N+](C)(C)C` [MILTEFOSINE] as the compound, how does the IC50 read?
A: 13.6 µM

Q: How did the IC50 turn out when `CCCCCCCCCCCCCCCCCCOP(=O)([O-])OC1CC[N+](C)(C)CC1` [PERIFOSINE] was run?
A: 12.2 µM

Q: Which IC50 does the source give for `CCN(CC)CCCCCCNc1cc(OC)cc2c(C)ccnc12` [SITAMAQUINE] here?
A: 15.2 µM

tested on: Leishmania infantum; assay: Antileishmanial activity against Leishmania infantum promastigotes overexpressing LiABCG6 assessed as cell viability after 72 hrs by MTT assay; format: functional, organism-based; in short: as §1

Q: `CC[C@@]1(O)C(=O)OCc2c1cc1n(c2=O)Cc2cc3ccccc3nc2-1` [CAMPTOTHECIN] was tested. Which IC50 did it give?
A: 34.4 µM

Q: `CCN(CC)CCCC(C)Nc1ccnc2cc(Cl)ccc12` (configuration not stated) [CHLOROQUINE] was tested. Which IC50 did it give?
A: 24.1 µM

Q: Which IC50 does the source give for `CCCCCCCCCCCCCCCCCCOCC(COP(=O)([O-])OCC[N+](C)(C)C)OC` (configuration not stated) [EDELFOSINE] here?
A: 11.3 µM

Q: With `CC(=O)N1CCN(c2ccc(OCC3COC(Cn4ccnc4)(c4ccc(Cl)cc4Cl)O3)cc2)CC1` (configuration not stated) [KETOCONAZOLE] as the compound, how does the IC50 read?
A: 19.3 µM

Q: Which IC50 does the source give for `OC(c1cc(C(F)(F)F)nc2c(C(F)(F)F)cccc12)C1CCCCN1` (configuration not stated) [MEFLOQUINE] here?
A: 7 µM

Q: `CCCCCCCCCCCCCCCCOP(=O)([O-])OCC[N+](C)(C)C` [MILTEFOSINE] was tested. Which IC50 did it give?
A: 12.9 µM

Q: `CCCCCCCCCCCCCCCCCCOP(=O)([O-])OC1CC[N+](C)(C)CC1` [PERIFOSINE] was tested. Which IC50 did it give?
A: 11 µM

Q: Which IC50 does the source give for `COc1cc(NC(C)CCCN)c2ncccc2c1` (configuration not stated) [PRIMAQUINE] here?
A: 54.9 µM

Q: `CCN(CC)CCCCCCNc1cc(OC)cc2c(C)ccnc12` [SITAMAQUINE] was tested. Which IC50 did it give?
A: 14.3 µM

tested on: Leishmania infantum; assay: Antileishmanial activity against GFP-tagged at NH2 terminus Leishmania infantum promastigotes overexpressing LiABCG6 assessed as cell viability after 72 hrs by MTT assay; format: functional, organism-based; in short: as §1

Q: `CCCCCCCCCCCCCCCCCCOCC(COP(=O)([O-])OCC[N+](C)(C)C)OC` (configuration not stated) [EDELFOSINE] was tested. Which IC50 did it give?
A: 4.8 µM

Q: Which IC50 does the source give for `CCCCCCCCCCCCCCCCOP(=O)([O-])OCC[N+](C)(C)C` [MILTEFOSINE] here?
A: 5.6 µM

Q: With `CCCCCCCCCCCCCCCCCCOP(=O)([O-])OC1CC[N+](C)(C)CC1` [PERIFOSINE] as the compound, how does the IC50 read?
A: 4.2 µM

Q: Which IC50 does the source give for `CCN(CC)CCCCCCNc1cc(OC)cc2c(C)ccnc12` [SITAMAQUINE] here?
A: 7.8 µM
